From ChEMBL document CHEMBL2346664, “Synthesis, characterization and in vitro anticancer evaluation of novel 1,2,4-triazolin-3-one derivatives” (2013)

Assays:
Assay type in all cases: functional
DU-145 [1] = assay: Growth inhibition of human DU145 cells assessed as cell growth at 10 '-6 M after 48 hrs by sulforhodamine B assay; settings: DU-145, 48 h, read-out: Activity
SR [2] = assay: Growth inhibition of human SR cells assessed as cell growth at 10 '-8 M after 48 hrs by sulforhodamine B assay; settings: read-out: Activity
RXF 393 [3] = assay: Growth inhibition of human RXF393 cells after 48 hrs by sulforhodamine B assay; settings: RXF 393, 48 h
COLO 205 = assay: Growth inhibition of human COLO205 cells assessed as growth inhibition at 10 uM after 48 hrs by sulforhodamine B assay; settings: COLO 205, 48 h, read-out: GI
SK-MEL-2 = assay: Growth inhibition of human SK-MEL-2 cells assessed as cell growth at 10 '-6 M after 48 hrs by sulforhodamine B assay; settings: SK-MEL-2, 48 h, read-out: Activity
MDA-MB-468 = assay: Growth inhibition of human MDA-MB-468 cells after 48 hrs by sulforhodamine B assay; settings: MDA-MB-468, 48 h
Method in brief: (§1)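 NCI 60-cell-line five-dose screen. Cells were plated at 5,000–40,000/well by doubling time and grown 24 h at 37 °C, 5% CO2. Time-zero plates were TCA-fixed. Drug from DMSO stock was tested at 0.01, 0.1, 1, 10 and 100 µM final for 48 h continuous exposure. Read-out was SRB at 515 nm. GI50 is the concentration giving 50% reduction in net protein increase versus untreated control.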

RXF 393 [4] = assay: Growth inhibition of human RXF393 cells assessed as cell growth at 10 '-5 M after 48 hrs by sulforhodamine B assay; settings: RXF 393, 48 h, read-out: Activity
SR [5] = assay: Growth inhibition of human SR cells assessed as cell growth at 10 '-5 M after 48 hrs by sulforhodamine B assay; settings: read-out: Activity
IGROV-1 [6] = assay: Growth inhibition of human IGROV1 cells assessed as cell growth at 10 '-8 M after 48 hrs by sulforhodamine B assay; settings: IGROV-1, 48 h, read-out: Activity
Malme-3M = assay: Growth inhibition of human MALME-3M cells assessed as cell growth at 10 '-4 M after 48 hrs by sulforhodamine B assay; settings: read-out: Activity
TK-10 = assay: Growth inhibition of human TK10 cells assessed as cell growth at 10 '-4 M after 48 hrs by sulforhodamine B assay; settings: TK-10, 48 h, read-out: Activity
OVCAR-4 = assay: Growth inhibition of human OVCAR4 cells after 48 hrs by sulforhodamine B assay; settings: OVCAR-4, 48 h
Method in brief: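 NCI 60-cell-line five-dose screen over 0.01, 0.1, 1, 10 and 100 µM, with 48 h continuous exposure at 37 °C and 5% CO2 after 24 h pre-incubation (5,000–40,000 cells/well). Cells were TCA-fixed (10% final for adherent, 16% for suspension), stained with SRB and read at 515 nm. GI50 was solved from [(Ti−Tz)/(C−Tz)]×100 = 50 against time-zero plates.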

OVCAR-3 = assay: Growth inhibition of human OVCAR3 cells assessed as cell growth at 10 '-4 M after 48 hrs by sulforhodamine B assay; settings: OVCAR-3, 48 h, read-out: Activity
HCT-15 = assay: Growth inhibition of human HCT15 cells assessed as cell growth at 10 '-5 M after 48 hrs by sulforhodamine B assay; settings: HCT-15, 48 h, read-out: Activity
M14 = assay: Growth inhibition of human M14 cells assessed as cell growth at 10 '-8 M after 48 hrs by sulforhodamine B assay; settings: M14, 48 h, read-out: Activity
DU-145 [7] = assay: Growth inhibition of human DU145 cells assessed as cell growth at 10 '-7 M after 48 hrs by sulforhodamine B assay; settings: DU-145, 48 h, read-out: Activity
OVCAR-5 = assay: Growth inhibition of human OVCAR5 cells after 48 hrs by sulforhodamine B assay; settings: OVCAR-5, 48 h
SNB-75 = assay: Growth inhibition of human SNB75 cells assessed as growth inhibition at 10 uM after 48 hrs by sulforhodamine B assay; settings: SNB-75, 48 h, read-out: GI
NCI-H23 = assay: Growth inhibition of human NCI-H23 cells assessed as cell growth at 10 '-4 M after 48 hrs by sulforhodamine B assay; settings: NCI-H23, 48 h, read-out: Activity
HT-29 [8] = assay: Growth inhibition of human HT-29 cells assessed as cell growth at 10 '-6 M after 48 hrs by sulforhodamine B assay; settings: HT-29, 48 h, read-out: Activity
HT-29 [9] = assay: Growth inhibition of human HT-29 cells assessed as growth inhibition at 10 uM after 48 hrs by sulforhodamine B assay; settings: HT-29, 48 h, read-out: GI
T47D = assay: Growth inhibition of human T47D cells assessed as cell growth at 10 '-5 M after 48 hrs by sulforhodamine B assay; settings: read-out: Activity
[10] = Growth inhibition of human Hs 578T cells after 48 hrs by sulforhodamine B assay; method in brief: as §1
UACC-62 = assay: Growth inhibition of human UACC62 cells assessed as growth inhibition at 10 uM after 48 hrs by sulforhodamine B assay; settings: UACC-62, 48 h, read-out: GI
IGROV-1 [11] = assay: Growth inhibition of human IGROV1 cells assessed as cell growth at 10 '-7 M after 48 hrs by sulforhodamine B assay; settings: IGROV-1, 48 h, read-out: Activity
A498 = assay: Growth inhibition of human A498 cells assessed as cell growth at 10 '-6 M after 48 hrs by sulforhodamine B assay; settings: A498, 48 h, read-out: Activity
Method in brief: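 Percent growth at each of the five concentrations of the 48 h continuous-exposure NCI SRB screen. Drug stocks were in DMSO at 400× the top final concentration and diluted in medium with gentamicin. Growth was calculated as [(Ti-Tz)/(C-Tz)]×100 when Ti ≥ Tz, or [(Ti-Tz)/Tz]×100 when Ti < Tz. Tz plates were fixed at drug addition; untreated wells served as control. Absorbance was read at 515 nm.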

UO-31 = assay: Growth inhibition of human UO31 cells assessed as growth inhibition at 10 uM after 48 hrs by sulforhodamine B assay; settings: UO-31, 48 h, read-out: GI
LOX IMVI = assay: Growth inhibition of human LOXIMVI cells assessed as cell growth at 10 '-7 M after 48 hrs by sulforhodamine B assay; settings: read-out: Activity
HOP-92 = assay: Growth inhibition of human HOP92 cells after 48 hrs by sulforhodamine B assay; settings: HOP-92, 48 h; method in brief: as §1
SK-MEL-28 = assay: Growth inhibition of human SK-MEL-28 cells assessed as growth inhibition at 10 uM after 48 hrs by sulforhodamine B assay; settings: SK-MEL-28, 48 h, read-out: GI
[12] = read-out: LD50 (the source's name)

## Cc1cc(=O)oc2cc(OCCn3c(C)nn(-c4ccc(Cl)cc4)c3=O)ccc12
DU-145 [1]
  growth at 1 µM: 96%
SR [2]
  growth at 0.01 µM: 101%
RXF 393 [3]
  GI50: 2760 nM
  TGI: 3000 nM
RXF 393 [3]; [12]
  CC50: > 1000 nM
COLO 205
  inhibition of growth at 10 µM: 89.4%
SK-MEL-2
  growth at 1 µM: 112%
MDA-MB-468
  GI50: 2690 nM
  TGI: 5.76 µM
MDA-MB-468; [12]
  CC50: > 1000 nM
RXF 393 [4]
  growth at 10 µM: 18%
SR [5]
  growth at 10 µM: -6%
IGROV-1 [6]
  growth at 0.01 µM: 108%
Malme-3M
  growth at 100 µM: 41%
TK-10
  growth at 100 µM: -3%
OVCAR-4
  GI50: 2680 nM
OVCAR-4; [12]
  CC50: > 1000 nM
OVCAR-3
  growth at 100 µM: -29%
HCT-15
  growth at 10 µM: 20%
M14
  growth at 0.01 µM: 101%
DU-145 [7]
  growth at 0.1 µM: 108%
OVCAR-5
  GI50: 2190 nM
  TGI: > 1000 nM
OVCAR-5; [12]
  CC50: > 1000 nM
SNB-75
  inhibition of growth at 10 µM: 79.6%
NCI-H23
  growth at 100 µM: 19%
HT-29 [8]
  growth at 1 µM: 100%
HT-29 [9]
  inhibition of growth at 10 µM: 99.3%
T47D
  growth at 10 µM: 45%
[10]
  GI50: 2820 nM
  TGI: > 1000 nM
[10]; [12]
  CC50: > 1000 nM
UACC-62
  inhibition of growth at 10 µM: 56.7%
IGROV-1 [11]
  growth at 0.1 µM: 112%
A498
  growth at 1 µM: 52%
UO-31
  inhibition of growth at 10 µM: 57.2%
LOX IMVI
  growth at 0.1 µM: 88%
HOP-92
  GI50: 1610 nM
  TGI: > 1000 nM
HOP-92; [12]
  CC50: > 1000 nM
SK-MEL-28
  inhibition of growth at 10 µM: 59.2%
